Measurements from the array DNA melting data of Ke et al. (doi:10.1101/2024.01.08.574731).

What was measured:
[1] = folding enthalpy; higher = less favourable; fluorescence melt of hairpins on a sequencing array, two-state fit; conditions: sodium 0.088 M
Outline: (§1)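 Two-state fits, bootstrapped, provided melting temperature and folding enthalpy from Cy3 fluorescence normalised to pre-quench Cy3 and to control constructs. Library hairpins with annealed Cy3 and quencher oligos were imaged on a sequenced MiSeq flow cell in 50 mM Na-HEPES pH 8.0, 25 mM NaCl, at 2.5 °C intervals up to 60 °C. Four replicates were combined with inverse-variance weighting. A 9.35 °C upward shift was applied to fitted temperatures to match UV melts.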

[2] = melting temperature; fluorescence melt of hairpins on a sequencing array, two-state fit, raised by 9.35 °C to match UV melts; conditions: sodium 0.088 M
Outline: as §1

| Sequence | folding enthalpy [1] | Tm [2] |
| --- | --- | --- |
| CTTATGAAAATAAG (((((....))))) | -11.4 kcal/mol | 25.1 °C |
| GATCTGCATGCAGATC ((((((....)))))) | -46.5 kcal/mol | 62.4 °C |
| GCTCAGCGAAAGCTGTGC ((.((((....)))).)) | -21.5 kcal/mol | 64.2 °C |
| GGGTGCGGAAACACACCC (((((.(....).))))) | -37.6 kcal/mol | 54.8 °C |
| GAAACCGAAAGGTGTTC ((((((....))).))) | -13 kcal/mol | 36.5 °C |
| GGATTGCGAAAGCATTCC (((.(((....))).))) | -36.2 kcal/mol | 52.8 °C |
| GCCTTGCGAAAGCATTGC ((..(((....)))..)) | -11.4 kcal/mol | 48.2 °C |
| GCGACCGAAAGGTACGC ((((((....))).))) | -23.8 kcal/mol | 58.1 °C |
| GTACTTCGAAAGAATTAC (((.(((....))).))) | -18.6 kcal/mol | 32.2 °C |
| GCTGTACCGAAAGGTAGC (((..(((....)))))) | -15.4 kcal/mol | 43.7 °C |
| GATCCACGTCTGGATC ((((((....)))))) | -38.3 kcal/mol | 49.5 °C |
| GTGATCGAAAGATAGCAC ((((((....)))..))) | -15.6 kcal/mol | 28.3 °C |
| GTATAGCGAAAGCTCTAC (((.(((....))).))) | -17.3 kcal/mol | 39.7 °C |
| GATCCCTGACGGGATC ((((((....)))))) | -38.6 kcal/mol | 58.1 °C |
| GATCGGAAGCCCGATC ((((((....)))))) | -36.5 kcal/mol | 54.1 °C |
| GATCCTTAGTAGGATC ((((((....)))))) | -35.8 kcal/mol | 50.3 °C |
| GATCGCAAGCGCGATC ((((((....)))))) | -31 kcal/mol | 67.8 °C |
| GAGAGGCGAAAGCCACTC (((.(((....))).))) | -20.6 kcal/mol | 53.3 °C |
| GATCACTGTGTGATC ((((((...)))))) | -31 kcal/mol | 61.7 °C |
| GCACGCGAAAGCGTTGC ((((((....))).))) | -17.8 kcal/mol | 64.7 °C |
| GGTGGCGAAAGCCTCACC ((((((....)))..))) | -12.7 kcal/mol | 45.2 °C |
| GTACAACGAAAGTTTAC (((.(((....)))))) | -11.5 kcal/mol | 27.8 °C |
| GATCCTACCGAGGATC ((((((....)))))) | -39.2 kcal/mol | 51.2 °C |

| Sequence | folding enthalpy [1] | Tm [2] |
| --- | --- | --- |
| GTGTTTGGAAACAAACGC (.(((((....))))).) | -32.3 kcal/mol | 51 °C |
| CGCGCGGAAACGCGAGCG ((((((....)))..))) | -12.1 kcal/mol | 60.7 °C |
| GCTTCGGGAAACTGAAGC (((((.(....).))))) | -41.3 kcal/mol | 53.2 °C |
| GATCCCCACAGGGATC ((((((....)))))) | -23 kcal/mol | 66.4 °C |
| GCGGTTGACCGC ((((....)))) | -24.7 kcal/mol | 63.9 °C |
| GATCATCATATGATC ((((((...)))))) | -35.5 kcal/mol | 47.2 °C |
| GCTTTAACGAAAGTTAGC (((..(((....)))))) | -18.8 kcal/mol | 31.9 °C |
| GCGGACGGAAACGTCTGC ((.((((....)))).)) | -36.3 kcal/mol | 65.9 °C |
| GCTCCACGAAAGTGTAGC (((.(((....))).))) | -28.9 kcal/mol | 49.2 °C |
| GTTACGCGAAAGCGAAAC (((.(((....))).))) | -23.5 kcal/mol | 51.1 °C |
| GATCTAACTATAGATC ((((((....)))))) | -29.3 kcal/mol | 37.5 °C |
| GATCTCATCGGAGATC ((((((....)))))) | -36.1 kcal/mol | 52.8 °C |
| GTGCTGCCGAAAGGCCAC (((..(((....)))))) | -11.5 kcal/mol | 48.1 °C |
| GCAGTGCGAAAGCATTGC (((.(((....))).))) | -55.4 kcal/mol | 58.9 °C |
| GCGCAGCGAAAGCAGTGC ((.(.((....)).).)) | -12 kcal/mol | 54.4 °C |
| GGAATAGGAAACTATTCC (((((((....))))))) | -41.4 kcal/mol | 52.7 °C |
| GATCATGGTCATGATC ((((((....)))))) | -38 kcal/mol | 51.8 °C |
| GGCAGAGCGAAAGCTGCC (((..(((....)))))) | -28.6 kcal/mol | 61.9 °C |
| GATCCGCAGCGGATC ((((((...)))))) | -54.5 kcal/mol | 54.8 °C |
| GTATGCGGAAACGTGTAC (((..((....))..))) | -30.2 kcal/mol | 39.4 °C |
| GATCCCTGAAGGGATC ((((((....)))))) | -32.8 kcal/mol | 64.1 °C |
| GGCTGACGAAAGTCGCC (((.(((....)))))) | -28.9 kcal/mol | 59.6 °C |
| GCGAACGAAAGTTGGCGC ((((((....)))..))) | -32.8 kcal/mol | 53.9 °C |

| Sequence | folding enthalpy [1] | Tm [2] |
| --- | --- | --- |
| GATCATCCAGATGATC ((((((....)))))) | -37.5 kcal/mol | 50.3 °C |
| GCTCTGCGAAAGCACAGC (((.(((....))).))) | -25.6 kcal/mol | 38.6 °C |
| GATCTGTCATCAGATC ((((((....)))))) | -38.1 kcal/mol | 50.1 °C |
| GCCACCGAAAGGTCAGGC ((((((....)))..))) | -23.1 kcal/mol | 48.4 °C |
| GGAGACGAAAGTCAGTCC ((((((....)))..))) | -13.6 kcal/mol | 31.6 °C |
| GGACCAGGAAACTGGCCC ((.((((....)))).)) | -35.4 kcal/mol | 52.3 °C |
| GCAGTTCGAAAGAAGTGC (((.(((....))).))) | -51 kcal/mol | 56.2 °C |
| GTCGATTCGAAAGAAGAC (((..(((....)))))) | -13 kcal/mol | 29.7 °C |
| GGCGTGGCGAAAGCCGCC (((..(((....)))))) | -16.4 kcal/mol | 66.7 °C |
| CACGTGAAAACGTG (((((....))))) | -24.9 kcal/mol | 58.6 °C |
| GCTCATCGAAAGATTAGC (((.(((....))).))) | -34.5 kcal/mol | 42.8 °C |
| GCAAGCCGAAAGGCCTGC (((.(((....))).))) | -23.3 kcal/mol | 54 °C |
| GATCGACGTTTCGATC ((((((....)))))) | -42.5 kcal/mol | 50.9 °C |
| GGAATAACGAAAGTTTCC (((..(((....)))))) | -14.8 kcal/mol | 32.5 °C |
| GCCGATGGAAACGTTGGC (((.(.(....).).))) | -25.5 kcal/mol | 43 °C |
| GCATTTGGAAACGAATGC (((((.(....).))))) | -41.8 kcal/mol | 49 °C |
| GTGCAAACGAAAGTTCAC (((..(((....)))))) | -7.78 kcal/mol | 33.2 °C |
| GACACCCGAAAGGGAGTC (((.(((....))).))) | -29.6 kcal/mol | 57.5 °C |
| GTTCTGGCGAAAGCCAAC (((..(((....)))))) | -7.18 kcal/mol | 19.8 °C |
| GCTGCGCGAAAGCTGAGC (((..((....))..))) | -13.2 kcal/mol | 43.8 °C |
| GCCCTTGGAAACAGGGGC ((((.((....)).)))) | -41.4 kcal/mol | 54.4 °C |
| GATCAAGGCTTGATC ((((((...)))))) | -49.3 kcal/mol | 47.8 °C |
| GGGTTCGAAAGAATCCC ((((((....))).))) | -29 kcal/mol | 52 °C |
